Data reported in ChEMBL document CHEMBL3046177, “Plant growth inhibitory activity of p-hydroxyacetophenones and tremetones from Chilean endemic Baccharis species and some analogous: a comparative study” (J Agric Food Chem, 2002).
The source made the active and inactive calls. The calls are words filed in the database; no cut-off is given here.

Experiments:
Trifolium pratense [1] = assay: Phytotoxicity against Trifolium pratense (red clover) assessed as inhibition of shoot development during seeding stage after 120 hr; format: functional, organism-based; settings: read-out: I50
Procedure, shortened: (§1)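 Petri-dish seedling assay on filter paper wetted with test solution (MeOH < 1%), 28 °C in the dark. Coleoptile/hypocotyl and root lengths of all germinated seeds measured after 120 h, then plants dried to constant weight at 40 °C. Three replicates; 50% inhibitory concentrations by Probit analysis of percent inhibition versus concentration.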

Lolium multiflorum [2] = assay: Phytotoxicity against Lolium multiflorum (Italian ryegrass) assessed as inhibition of root development during seeding stage after 120 hr; format: functional, organism-based; settings: read-out: I50; procedure, shortened: as §1
Lolium multiflorum [3] = assay: Phytotoxicity against Lolium multiflorum (Italian ryegrass) assessed as inhibition of seed respiration during germination after 24 hr; format: functional, organism-based
Procedure, shortened: (§2)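 Oxygen uptake of germinating seeds measured polarographically with a Clark-type electrode at 25 °C in a nonilluminated cell over 5 and 10 min, at several compound concentrations. Expressed as percent of control (100%). Three experiments; RI50 from Probit analysis.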

Trifolium pratense [4] = assay: Phytotoxicity against Trifolium pratense (red clover) assessed as inhibition of seed respiration during germination after 24 hr; format: functional, organism-based; procedure, shortened: as §2
Physalis ixocarpa [5] = assay: Phytotoxicity against Physalis ixocarpa assessed as inhibition of seed respiration during germination after 24 hr; format: functional, organism-based; procedure, shortened: as §2
Lactuca sativa [6] = assay: Phytotoxicity against Lactuca sativa (lettuce) assessed as inhibition of seed respiration during germination after 24 hr; format: functional, organism-based; procedure, shortened: as §2
Physalis ixocarpa [7] = assay: Phytotoxicity against Physalis ixocarpa assessed as inhibition of root development during seeding stage after 120 hr; format: functional, organism-based; settings: for IC50: read-out: I50; procedure, shortened: as §1
Physalis ixocarpa [8] = assay: Phytotoxicity against Physalis ixocarpa assessed as inhibition of seed germination after 48 hr; format: functional
Procedure, shortened: (§3)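 Seeds of uniform size on Whatman No.1 filter paper in 85 mm Petri dishes, wetted with 8 or 10 mL deionized water or test solution (MeOH < 1%); controls got matching water/methanol. Sealed, incubated at 28 °C in the dark, scored at 48 h intervals; germination = 1 mm radicle extrusion. Three replicates.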

Trifolium pratense [9] = assay: Phytotoxicity against Trifolium pratense (red clover) assessed as inhibition of seed germination after 48 hr; format: functional; procedure, shortened: as §3
Lolium multiflorum [10] = assay: Phytotoxicity against Lolium multiflorum (Italian ryegrass) assessed as inhibition of shoot development during seeding stage after 120 hr; format: functional, organism-based; settings: read-out: I50; procedure, shortened: as §1
Lactuca sativa [11] = assay: Phytotoxicity against Lactuca sativa (lettuce) assessed as inhibition of shoot development during seeding stage after 120 hr; format: functional, organism-based; settings: read-out: I50; procedure, shortened: as §1
Lolium multiflorum [12] = assay: Phytotoxicity against Lolium multiflorum (Italian ryegrass) assessed as inhibition of seed germination after 48 hr; format: functional; procedure, shortened: as §3
Trifolium pratense [13] = assay: Phytotoxicity against Trifolium pratense (red clover) assessed as inhibition of root development during seeding stage after 120 hr; format: functional, organism-based; settings: read-out: I50; procedure, shortened: as §1
Lactuca sativa [14] = assay: Phytotoxicity against Lactuca sativa (lettuce) assessed as inhibition of root development during seeding stage after 120 hr; format: functional, organism-based; settings: read-out: I50; procedure, shortened: as §1
Lactuca sativa [15] = assay: Phytotoxicity against Lactuca sativa (lettuce) assessed as inhibition of seed germination after 48 hr; format: functional; procedure, shortened: as §3
Physalis ixocarpa [16] = assay: Phytotoxicity against Physalis ixocarpa assessed as inhibition of shoot development during seeding stage after 120 hr; format: functional, organism-based; settings: for IC50: read-out: I50; procedure, shortened: as §1
Trifolium pratense [17] = assay: Phytotoxicity against Trifolium pratense (red clover) assessed as inhibition of seed respiration during germination after 72 hr; format: functional, organism-based; settings: read-out: I50; procedure, shortened: as §2
Phaseolus vulgaris = assay: Inhibition of mitochondrial respiration in Phaseolus vulgaris root mitochondria assessed as reduction of oxygen uptake; format: functional; settings: read-out: I50
Procedure, shortened: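 Mitochondria from roots of 72 h dark-grown (28 °C) bean seedlings, Percoll-gradient purified, 0.3-0.5 mg protein (Bradford) per run; integrity checked with HCN. Compounds in 0.5% methanol added after a constant state 3 rate with […] was reached. O2 uptake by Clark electrode; control is mitochondria with 0.5% MeOH. Three experiments; I50 by Probit.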

Physalis ixocarpa [18] = assay: Phytotoxicity against Physalis ixocarpa assessed as inhibition of seed respiration during germination after 72 hr; format: functional, organism-based; settings: read-out: I50; procedure, shortened: as §2
Lactuca sativa [19] = assay: Phytotoxicity against Lactuca sativa (lettuce) assessed as inhibition of seed respiration during germination after 72 hr; format: functional, organism-based; settings: read-out: I50; procedure, shortened: as §2
[20] = Antioxidant activity assessed as inhibition of bleaching of water soluble crocin measured every 5 min by spectrophotometric analysis; format: functional
Procedure, shortened: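 Aqueous mixture of 10 µM crocin, 1 mM t-BuOOH and 0.5 M t-BuOH with serial dilutions of test compound, placed under UV254 light; crocin bleaching (absorbance decrease) and fluorescence emission at 440 and 470 nm followed every 5 min. Three experiments, mean ± SEM.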

Spinacia oleracea [21] = assay: Inhibition of ATP synthesis in Spinacia oleracea (spinach) chloroplasts; format: functional
Procedure, shortened: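 Spinach thylakoids in 100 mM sorbitol, 5 mM MgCl2, 10 mM KCl, 1 mM Na+-tricine, pH 8, with 50 µM methyl viologen as Hill-reaction electron acceptor. Illuminated at 20 °C through 1% CuSO4 filter. ATP synthesis measured titrimetrically.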

Spinacia oleracea [22] = assay: Inhibition of H+ uptake in Spinacia oleracea (spinach) chloroplasts; format: functional; settings: for IC50: read-out: I50
Procedure, shortened: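 Spinach thylakoids (from isolated chloroplasts, in sorbitol/tricine/MgCl2/NaCl buffer, pH 7.8) in 100 mM sorbitol, 5 mM MgCl2, 10 mM KCl, 1 mM Na+-tricine, pH 8, with 50 µM methyl viologen. Illuminated at 20 °C through 1% CuSO4 filter. H+ uptake recorded as pH rise from 8.0 to 8.1 with combination microelectrode on expanded scale.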

[23] = system: Radical scavenging activity; assay: Antioxidant activity assessed as DPPH free radical scavenging activity after 30 min by TLC autographic assay; format: functional; settings: in the assay text read “spectrophotometric assay” for “TLC autographic assay”; read-out: I50
Lolium multiflorum [24] = assay: Phytotoxicity against Lolium multiflorum (Italian ryegrass) assessed as inhibition of seed respiration during germination after 72 hr; format: functional, organism-based; settings: read-out: I50; procedure, shortened: as §2
[25] = system: Lolium multiflorum (ryegrass); assay: Phytotoxicity against Lolium multiflorum (ryegrass) assessed as inhibition of seed germination at 500 uM after 48 hr
Lolium multiflorum [26] = assay: Phytotoxicity against Lolium multiflorum (Italian ryegrass) assessed as inhibition of seed germination at 500 uM after 48 hr; format: functional; procedure, shortened: as §3

| IC50 (Spinacia oleracea [22]) [µM] | Compound | IC50 (Trifolium pratense [1]) [µM] | IC50 (Lolium multiflorum [2]) [µM] | I50 (Lolium multiflorum [3]) | I50 (Trifolium pratense [4]) | I50 (Physalis ixocarpa [5]) | I50 (Lactuca sativa [6]) | IC50 (Physalis ixocarpa [7]) [µM] | GI50 (Physalis ixocarpa [8]) | GI50 (Trifolium pratense [9]) [µM] | IC50 (Lolium multiflorum [10]) [µM] | IC50 (Lactuca sativa [11]) [µM] | GI50 (Lolium multiflorum [12]) [µM] | IC50 (Trifolium pratense [13]) [µM] | IC50 (Lactuca sativa [14]) [µM] | GI50 (Lactuca sativa [15]) [µM] | IC50 (Physalis ixocarpa [16]) [µM] | IC50 (Trifolium pratense [17]) [µM] | inhibition (Spinacia oleracea [21]) | inhibition (Spinacia oleracea [22]) | other results |
| --- | --- | --- | --- | --- | --- | --- | --- | --- | --- | --- | --- | --- | --- | --- | --- | --- | --- | --- | --- | --- | --- |
| – | CC(=O)c1ccc2c(c1)C[C@H](C(C)C)O2 [10,11-DIHYDRO TREMETONE] | 23.2 | 31.9 | inactive | inactive | inactive | inactive | 19.1 | 24.7 µM | 27.9 | 29.3 | 17.3 | 31.5 | 28.6 | 17.4 | 25.9 | 20.1 | – | – | – | – |
| 40.7 | CC(=O)c1ccc2c(c1)CC(C1(C)CO1)O2 (configuration not stated) [10,11-EPOXY TREMETONE] | 14.3 | 72.6 | – | – | – | – | 15.7 | 19.2 µM | 22.3 | 65.9 | 33 | 65.6 | 16.2 | 33.8 | 36.1 | 5.8 | 49.1 | Dose-dependent effect | Dose-dependent effect | IC50 (Phaseolus vulgaris): 109 µM; IC50 (Physalis ixocarpa [18]): 57.5 µM; IC50 (Lactuca sativa [19]): 58 µM; inhibition [20]: Active; IC50 [23]: 62.6 µM; IC50 (Lolium multiflorum [24]): 67.9 µM |
| – | CC(=O)c1ccccc1 [ACETOPHENONE] | 137 | 128 | inactive | inactive | inactive | inactive | – | inactive | 137 | 126 | 49.5 | 128 | 134 | 45.7 | 47 | – | – | – | – | I50 (Physalis ixocarpa [7]): inactive; inhibition at 500 µM [25]: 30%; inhibition at 500 µM (Lolium multiflorum [26]): 30%; I50 (Physalis ixocarpa [16]): inactive |
| 65.7 | COc1ccc(C(C)=O)cc1 [P-METHOXY-ACETOPHENONE] | 120 | 18.9 | – | – | – | – | 20.5 | 23.5 µM | 126 | 17.9 | 49.5 | 18.1 | 126 | 44.3 | 51.2 | 20.1 | 57.6 | Dose-dependent effect | Dose-dependent effect | IC50 (Phaseolus vulgaris): 152 µM; IC50 (Physalis ixocarpa [18]): 54.6 µM; IC50 (Lactuca sativa [19]): 55.9 µM; IC50 (Lolium multiflorum [24]): 40 µM |
| – | O=C1C(O)=C(O)C(=O)C(O)=C1O [TETROQUINONE] | – | – | – | – | – | – | – | – | – | – | – | – | – | – | – | – | – | – | – | IC50 [23]: 9.37 µM |
| 70.7 | C=C(C)[C@H]1Cc2cc(C(C)=O)ccc2O1 [TREMETONE] | 35.5 | 36.1 | inactive | inactive | inactive | inactive | 18.6 | 31.8 µM | 35.5 | 35 | 45 | 37.5 | 34.9 | 44.2 | 45 | 7.7 | – | Dose-dependent effect | Dose-dependent effect | inhibition [20]: Active |
